Measured values from different studies.
Lines come from different studies, so protocols differ.
Target: Phosphatidylinositol 4,5-bisphosphate 3-kinase catalytic subunit beta isoform (PIK3CB, Homo sapiens, UniProt P42338)

`CS(=O)(=O)Nc1cc(-c2ccc3ncnc(Nc4ccc(F)c(Cl)c4)c3c2)cnc1Cl` gave an inhibition of 90 to 100% (enzyme activity; inhibitor; FRET; 10 µM).
`CNc1cc(Oc2cc(C(=O)Nc3cc(N4CCN(C)CC4)cc(C(F)(F)F)c3)ccc2C)ncn1` gave an inhibition of -11.6% (target engagement in cells; inhibitor; chemoproteomics; Huh-7; 1 µM).
`Nc1ncnc2occ(-c3ccc(NC(=O)Nc4cc(C(F)(F)F)ccc4F)cc3)c12` has a remaining signal of 86% (cell-free assay; inhibitor; 20 µM).
For `COc1cc(-c2cc(-c3ccc(N4CCNCC4)cc3)cnc2C)cc(OC)c1OC`, the inhibition was 6% (enzyme activity; inhibitor; 1 µM).
`CCCCNc1ncc2c(-c3ccc(F)cc3)nn(C[C@H]3CC[C@H](N)CC3)c2n1` gave an inhibition of 16.7% (target engagement in cells; inhibitor; chemoproteomics; 20 mM).
`O=C(N1CCS(=O)(=O)CC1)N1C[C@H](c2ccc(OC(F)(F)F)cc2)C[C@H](c2nc(C3CC3)no2)C1` gave a remaining binding of 66% (cell-free assay; competition with immobilised ligand; 1 µM).
`Cc1ccc(C(=O)Nc2ccc(CN3CCN(C)CC3)c(C(F)(F)F)c2)cc1C#Cc1cnc2cccnn12` gave a remaining activity of 99% (enzyme activity; inhibitor; 23.5 nM).
`CCOCCn1cc(C(=O)Nc2ccc(-n3nc(-c4cccnc4)cc3C(F)(F)F)cn2)ccc1=O` has a remaining binding of 82% (cell-free assay; competition with immobilised ligand; 1 µM).
For `COc1cccc2c(NCc3ccccc3)nc(-n3c(N)nc4ccccc43)nc12`, the inhibition was 5.6% (target engagement in cells; inhibitor; chemoproteomics; 20 mM).
